Assay results reported in ChEMBL document CHEMBL1147092, “Pharmacokinetic/pharmacodynamic factors influencing emergence of resistance to linezolid in an in vitro model” (Antimicrob Agents Chemother, 2007).
Converted amounts (≈) assume the structure as drawn.

What was measured:
Staphylococcus aureus [1] = assay: Antibacterial activity against heteroresistant vancomycin-intermediate Staphylococcus aureus Mu3 using in vitro PK/PD model with 120 mg/24 hr continuous infusion simulated regimen after 72 hrs; type: functional; settings: Mu3, 72 h
[2] = Half life for simulated intermittent-dosage regimen at 600 mg every 12 hrs using in vitro PK/PD model
Staphylococcus aureus [3] = assay: Bactericidal activity against vancomycin-intermediate Staphylococcus aureus Mu50 assessed as reduction of CFU using in vitro PK/PD model with human dosage regimen 600 mg every 12 hrs after 24 hrs; type: functional
Summary of the method: (§1)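 Flow-through in vitro PK/PD model in BHI broth at 37°C, 5-h half-life (Vd 290 ml); exponential-phase inoculum 10^6 CFU/ml, duplicates with growth controls. […] Viable counts by saline dilution, plating on nutrient agar, 37°C 24 h; bactericidal = >3-log10 CFU/ml drop.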

Staphylococcus aureus [4] = assay: Bactericidal activity against vancomycin-intermediate Staphylococcus aureus Mu50 assessed as reduction of CFU using in vitro PK/PD model with 120 mg/24 hr continuous infusion simulated regimen after 48 hrs; type: functional; summary of the method: as §1
Staphylococcus aureus [5] = assay: Area under population analysis profile for vancomycin-intermediate Staphylococcus aureus Mu50 using in vitro PK/PD model relative to growth control with 120 mg/24 hrs continuous infusion regimen after 72 hrs; type: functional
Enterococcus faecium [6] = assay: Bactericidal activity against vancomycin-resistant Enterococcus faecium ATCC 700221 assessed as reduction of CFU using in vitro PK/PD model with human dosage regimen 600 mg every 12 hrs at 24 hrs; type: functional
Summary of the method: (§2)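 Flow-through central chamber of BHI broth at 37°C, with pumped clearance set for a 5-h half-life (volume of distribution 290 ml). Exponential-phase inoculum was 10^6 CFU/ml, in duplicate, with growth controls. Samples taken 0–72 h were diluted in saline, plated on nutrient agar and incubated 37°C for 24 h; quantification limit 50 CFU/ml. Drug levels were checked by HPLC. Reduction is the log10 CFU/ml fall.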

Staphylococcus aureus [7] = assay: Area under population analysis profile for heteroresistant vancomycin-intermediate Staphylococcus aureus Mu3 using in vitro PK/PD model relative to growth control with 120 mg/24 hrs continuous infusion regimen after 72 hrs; type: functional
Summary of the method: (§3)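 Bacteria recovered after 72 h of a 2.0-μg/ml continuous infusion in a flow-through BHI model (duplicates). 50 μl of a 0.5 McFarland suspension or dilutions were spiral-plated on BHI agar with linezolid 0–5 μg/ml and incubated 35°C for 48 h; counting limit 20 CFU/ml. Area under the log10 CFU/ml vs concentration curve (trapezoidal) is compared with the 72-h growth control.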

Staphylococcus aureus [8] = assay: Bactericidal activity against vancomycin-intermediate Staphylococcus aureus Mu50 assessed as reduction of CFU using in vitro PK/PD model with human dosage regimen 120 mg every 12 hrs after 24 hrs; type: functional; summary of the method: as §2
Enterococcus faecium [9] = assay: Antibacterial activity against vancomycin-resistant Enterococcus faecium ATCC 700221 by microdilution method; type: functional
Summary of the method: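 Standard broth microdilution in cation-adjusted Mueller-Hinton broth, run in four replicates at baseline. Before testing, the strain was held at −80°C in tryptone soy broth with 20% glycerol and subcultured on horse blood agar for 24 h at 35°C.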

Staphylococcus aureus [10] = assay: Bactericidal activity against heteroresistant vancomycin-intermediate Staphylococcus aureus Mu3 assessed as reduction of CFU using in vitro PK/PD model with human dosage regimen 600 mg every 12 hrs after 24 hrs; type: functional; summary of the method: as §2
Staphylococcus aureus [11] = assay: Bactericidal activity against methicillin-resistant Staphylococcus aureus ATCC 43300 assessed as reduction of CFU using in vitro PK/PD model with human dosage regimen 600 mg every 12 hrs after 24 hrs; type: functional; summary of the method: as §2
Staphylococcus aureus [12] = assay: Area under population analysis profile for methicillin-resistant Staphylococcus aureus using in vitro PK/PD model relative to growth control with 120 mg/24 hrs continuous infusion regimen after 72 hrs; type: functional; summary of the method: as §3
[13] = Half life for simulated intermittent-dosage regimen at 120 mg every 12 hrs using in vitro PK/PD model
Enterococcus faecium [14] = assay: Area under population analysis profile for vancomycin-resistant Enterococcus faecium ATCC 700221 using in vitro PK/PD model relative to growth control with 120 mg/24 hrs continuous infusion regimen after 72 hrs; type: functional; summary of the method: as §3
Enterococcus faecium [15] = assay: Bactericidal activity against vancomycin-resistant Enterococcus faecium ATCC 700221 assessed as reduction of CFU using in vitro PK/PD model with 120 mg/24 hr continuous infusion simulated regimen after 48 hrs; type: functional; summary of the method: as §2
Staphylococcus aureus [16] = assay: Antibacterial activity against methicillin-resistant Staphylococcus aureus ATCC 43300 using in vitro PK/PD model with 120 mg/24 hr continuous infusion simulated regimen after 72 hrs; type: functional; settings: ATCC 43300, 72 h

## CC(=O)NC[C@H]1CN(c2ccc(N3CCOCC3)c(F)c2)C(=O)O1 [LINEZOLID]
Staphylococcus aureus [1]
  MIC: ≥ 8 mg/L
[2]
  half-life at 12 h: 5.32 h
Staphylococcus aureus [3]
  log10CFU/ml: 3.3
Staphylococcus aureus [4]
  log10CFU/ml: >3
Staphylococcus aureus [5]
  AUPAP: 90.2%
Enterococcus faecium [6]
  log10CFU/ml: 3.8
Staphylococcus aureus [7]
  AUPAP: 70.2%
Staphylococcus aureus [8]
  log10CFU/ml: >3
Enterococcus faecium [9]
  MIC: 2 mg/L (≈ 5.93 µM)
Staphylococcus aureus [10]
  log10CFU/ml: 3.1
Staphylococcus aureus [11]
  log10CFU/ml: 3.9
Staphylococcus aureus [12]
  AUPAP: 178%
[13]
  half-life at 12 h: 5.32 h
Enterococcus faecium [14]
  AUPAP: 40%
Enterococcus faecium [15]
  log10CFU/ml: >3
Staphylococcus aureus [16]
  MIC: ≥ 8 mg/L
